Laboratory results as given in ChEMBL document CHEMBL3102705, “Design, synthesis and investigation on the structure-activity relationships of N-substituted 2-aminothiazole derivatives as antitubercular agents” (Eur J Med Chem, 2014).
Converted amounts (≈) assume the structure as drawn.

Assays:
[1] = test system: Mycobacterium tuberculosis; assay: Antitubercular activity against Mycobacterium tuberculosis H37Rv ATCC 27294 assessed as growth inhibition after 16 to 24 hrs by microplate-Alamar Blue assay; type: functional
How it was run: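 MIC against M. tuberculosis H37Rv (ATCC 27294), actively replicating, by microplate Alamar Blue assay.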

[2] = test system: Vero; assay: Cytotoxicity against African green monkey Vero cells assessed as cell viability after 72 hrs by MTS assay; type: cell-based; conditions: Chlorocebus sabaeus
How it was run: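 Value reported as an IC50 against Vero cells.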

[3] = test system: Mycobacterium tuberculosis; assay: Ratio of MIC for Mycobacterium tuberculosis H37Rv ATCC 27294 expressing Vibrio harveyii luciferase gene with acetamidase promoter by low-oxygen recovery assay to MIC for Mycobacterium tuberculosis H37Rv ATCC 27294 by microplate-Alamar Blue assay; type: functional
[4] = test system: Mycobacterium tuberculosis; assay: Antitubercular activity against recombinant Mycobacterium tuberculosis H37Rv ATCC 27294 expressing Vibrio harveyii luciferase gene with acetamidase promoter assessed as reduction of metabolic recovery after 10 days by low-oxygen recovery assay; type: functional; conditions: H37Rv ATCC 27294, 240 h
How it was run: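 Low oxygen recovery assay on H37Rv (ATCC 27294), used as an in vitro model of nonreplicating persistent M. tuberculosis. Each MIC is a single measurement.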

[5] = Selectivity index, ratio of IC50 for African green monkey Vero cells to MIC for Mycobacterium tuberculosis H37Rv ATCC 27294; type: toxicity, cell-based; conditions: read-out: Selectivity Index
How it was run: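 Selectivity index calculated as the Vero cell cytotoxicity IC50 divided by the MABA MIC against H37Rv. Cytotoxicity was measured on Vero cells.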

SMILES	MIC [1] [µM]	further results
Cc1ccc(Nc2nc(C)cs2)cc1	> 128	
COc1ccc(-c2csc(Nc3ccc(C)cc3)n2)cc1	13 (≈ 3.85 µg/mL)	IC50 [2]: > 128 µM; Ratio [3]: 2; MIC [4]: 31.8 µM
Clc1cc(Cl)cc(Nc2nc(-c3ccccc3)c(Cc3ccccc3)s2)c1	20 (≈ 8.23 µg/mL)	IC50 [2]: 82.7 µM
Fc1ccc(C(F)(F)F)cc1-c1csc(N(Cc2ccccc2)c2cc(Cl)cc(Cl)c2)n1	> 128	
Clc1cc(Cl)cc(Nc2nc3c(s2)Cc2ccccc2-3)c1	> 128	
Fc1ccc(Nc2nc3c(s2)Cc2ccccc2-3)cc1	> 128	
Clc1cc(Cl)cc(Nc2nc3c(s2)-c2ccccc2C3)c1	> 128	
Clc1cc(Cl)cc(Nc2nc3c(s2)CCc2ccccc2-3)c1	43.3 (≈ 15 µg/mL)	
Fc1ccc(C(F)(F)F)cc1-c1csc(NC2CCCCC2)n1	30.3 (≈ 10.4 µg/mL)	
Cc1ccc(Nc2ncc(-c3ccccc3)s2)cc1	> 128	
CN(C)c1nc(-c2cc(C(F)(F)F)ccc2F)cs1	> 128	
Fc1ccc(C(F)(F)F)cc1-c1csc(N2CCCCC2)n1	56.5 (≈ 18.7 µg/mL)	
CC(=O)N1CCN(c2nc(-c3cc(C(F)(F)F)ccc3F)cs2)CC1	118 (≈ 44 µg/mL)	
Cc1ccc2c(ccn2-c2nc(-c3cc(C(F)(F)F)ccc3F)cs2)c1	> 128	
Cc1ccc(C(=O)Nc2nc(-c3cc(C(F)(F)F)ccc3F)cs2)cc1	> 128	
Cc1ccc(CNc2nc(-c3cc(C(F)(F)F)ccc3F)cs2)cc1	> 128	
Fc1ccc(C(F)(F)F)cc1-c1csc(Nc2ccncc2)n1	> 128	
Cc1ccc(Nc2nc(-c3cc(C(F)(F)F)ccc3F)cs2)cc1	27.5 (≈ 9.69 µg/mL)	selectivity ratio [5]: 3.4; IC50 [2]: 92.4 µM
Cc1ccc(N(C)c2nc(-c3cc(C(F)(F)F)ccc3F)cs2)cc1	31.7 (≈ 11.6 µg/mL)	IC50 [2]: > 128 µM
Cc1cccc(Nc2nc(-c3cc(C(F)(F)F)ccc3F)cs2)c1	29.8 (≈ 10.5 µg/mL)	
Cc1ccccc1Nc1nc(-c2cc(C(F)(F)F)ccc2F)cs1	35.1 (≈ 12.4 µg/mL)	
Fc1ccc(C(F)(F)F)cc1-c1csc(Nc2ccc(Cl)cc2)n1	19.2 (≈ 7.16 µg/mL)	selectivity ratio [5]: 2.4; IC50 [2]: 46.6 µM; Ratio [3]: 2; MIC [4]: 31.5 µM
Fc1ccc(C(F)(F)F)cc1-c1csc(Nc2cccc(Cl)c2)n1	30.1 (≈ 11.2 µg/mL)	

SMILES	MIC [1] [µM]	further results
Fc1ccc(C(F)(F)F)cc1-c1csc(Nc2ccccc2Cl)n1	> 128	
Fc1ccc(C(F)(F)F)cc1-c1csc(Nc2ccc(Cl)cc2Cl)n1	> 128	
Fc1ccc(C(F)(F)F)cc1-c1csc(Nc2cc(Cl)cc(Cl)c2)n1	15 (≈ 6.11 µg/mL)	selectivity ratio [5]: 3.3; IC50 [2]: 50 µM; MIC [4]: 15.2 µM
Cc1cc(C)cc(Nc2nc(-c3cc(C(F)(F)F)ccc3F)cs2)c1	30.1 (≈ 11 µg/mL)	
Cc1ccc(Nc2nc(-c3cc(C(F)(F)F)ccc3F)cs2)c(Cl)c1	> 128	
Fc1ccc(Nc2nc(-c3cc(C(F)(F)F)ccc3F)cs2)cc1	59.5 (≈ 21.2 µg/mL)	
Cc1ccc(Nc2nc(-c3cc(C(F)(F)F)ccc3F)cs2)c(C)c1	30.8 (≈ 11.3 µg/mL)	
CCN(c1cc(Cl)cc(Cl)c1)c1nc(-c2cc(C(F)(F)F)ccc2F)cs1	> 128	
COc1ccc(-c2csc(Nc3cc(Cl)cc(Cl)c3)n2)cc1	15.6 (≈ 5.48 µg/mL)	
Cc1ccc(Nc2nc(-c3ccc(C(F)(F)F)cc3)cs2)cc1	> 128	
Cc1ccc(Nc2nc(-c3ccc(Cl)cc3)cs2)cc1	> 128	
Cc1ccc(Nc2nc(-c3ccccc3Cl)cs2)cc1	> 128	
Cc1ccc(Nc2nc(-c3ccc(C)cc3)cs2)cc1	> 128	
Cc1ccc(Nc2nc(-c3ccccc3)cs2)cc1	63.8 (≈ 17 µg/mL)	
Cc1ccc(Nc2nc(-c3ccc(O)cc3)cs2)cc1	> 128	
Clc1cc(Cl)cc(Nc2nc(-c3ccccc3)cs2)c1	28.6 (≈ 9.19 µg/mL)	
Cc1sc(Nc2cc(Cl)cc(Cl)c2)nc1-c1ccccc1	28.9 (≈ 9.69 µg/mL)	
Clc1cc(Cl)cc(Nc2nc(-c3ccccc3)c(-c3ccccc3)s2)c1	> 128	
NNC(=O)c1ccncc1 [ISONIAZID]	0.4 (≈ 0.0549 µg/mL)	
O=[N+]([O-])c1cn2c(n1)OC[C@@H](OCc1ccc(OC(F)(F)F)cc1)C2 [PRETOMANID]	0.8 (≈ 0.287 µg/mL)	
CO[C@H]1/C=C/O[C@@]2(C)Oc3c(C)c(O)c4c(O)c(c(/C=N/N5CCN(C)CC5)c(O)c4c3C2=O)NC(=O)/C(C)=C\C=C\[C@H](C)[C@H](O)[C@@H](C)[C@@H](O)[C@@H](C)[C@H](OC(C)=O)[C@@H]1C [RIFAMPIN]	0.1 (≈ 0.0823 µg/mL)	
CN[C@@H]1[C@H](O[C@H]2[C@H](O[C@H]3[C@H](O)[C@@H](O)[C@H](N=C(N)N)[C@@H](O)[C@@H]3N=C(N)N)O[C@@H](C)[C@]2(O)C=O)O[C@@H](CO)[C@H](O)[C@H]1O [STREPTOMYCIN]	0.3 (≈ 0.174 µg/mL)	
